Experimental findings from ChEMBL document CHEMBL4732078 (Eur J Med Chem, 2021) are described below.

Data set [1] can be described thus: Metabolic stability in Beagle dog hepatocytes assessed as half life. Type of data set: ADME, cell-based, Canis lupus familiaris, Hepatocyte.
The next data set concerns SJRH30. Briefly: Antiproliferative activity against human Rh30 cells assessed as reduction in cell viability after 72 hrs by sulforhodamine B assay. Type of data set: functional, cell-based. To be noted: SJRH30, 72 h. In short, it runs like this:
(§1)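 SRB assay. Exponentially growing cells seeded at 3000–5000/well, compounds added serially diluted after 24 h, cultured 72 h. Cells fixed with 10% TCA, stained with SRB, dye dissolved in 10 mM Tris-HCl, absorbance read at 560 nm. Inhibition = (ODcontrol − ODtreated)/ODcontrol × 100%. IC50 is the mean of at least three independent tests.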

A further data set concerns Mus musculus. Description: In vivo inhibition of PI3Kalpha in BALB/cA nude mouse xenografted with human SK-OV-3 cells assessed as reduction in AKT phosphorylation at Ser473 residue in tumor at 5 mg/kg, po measured after 4 to 8 hrs by Western blot analysis. The note with it: time 4-8 hrs. In kind it is functional, organism-based. A digest of the protocol:
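Nude mice carrying SKOV-3 xenografts of 200 mm³ got a single oral 5 mg/kg dose. Tumors were collected at 0, 2, 4 or 8 h, homogenized, and pAkt S473 probed by Western blot.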

The subject of data set [2] is RAF proto-oncogene serine/threonine-protein kinase (Homo sapiens), P04049 [Y340D,Y341D]. Description: Inhibition of human recombinant c-Raf Y340D/Y341D mutant (306 to end residues) using inactive MEK1 as substrate at 10 uM incubated for 40 mins in presence of [gamma33P-ATP] by radiometric scintillation counting analysis.
Data set [3] addresses Phosphatidylinositol 4,5-bisphosphate 3-kinase catalytic subunit gamma isoform (Homo sapiens) (UniProt P48736). Briefly: Inhibition of PI3Kgamma (unknown origin) transfected in human Rh30 cells assessed as reduction in AKT phosphorylation at Ser473 residue at 10XIC50 by western blot analysis. Type of data set: cell-based. In short, it runs like this: (§2)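 Rh30 cells ectopically expressing membrane-anchored, N-terminally myristoylated, constitutively active p110α, β, γ or δ. Akt phosphorylation assessed by Western blot; lysates made in RIPA buffer, equal protein heated at 95 °C for 10 min in SDS loading buffer.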

The subject of another data set is T47D. Briefly: Antiproliferative activity against human T47D cells assessed as reduction in cell viability after 72 hrs by sulforhodamine B assay. In kind it is functional, cell-based. In short, it runs like this:
as §1

A further data set concerns LoVo. Briefly: Antiproliferative activity against human LoVo cells assessed as reduction in cell viability after 72 hrs by sulforhodamine B assay. Type of data set: functional, cell-based. In short, it runs like this:
as §1
On the technique in general: In SRB staining, fixed cells bind dye roughly in proportion to their protein.

The nature of data set [4]: Metabolic stability in human hepatocytes assessed as intrinsic clearance. Type of data set: ADME, cell-based, Hepatocyte. The note with it: read-out: CLH.
For a further data set, the system named is SK-OV-3. Briefly: Antiproliferative activity against human SK-OV-3 cells assessed as reduction in cell viability after 72 hrs by sulforhodamine B assay. The note with it: SK-OV-3, 72 h. In kind it is functional, cell-based. A digest of the protocol: as §1
Data set [5] in a line: Toxicity in BALB/cA nude mouse xenografted with human SK-OV-3 cells assessed as changes in body weight at 5 to 20 mg/kg, po administered once a day for 21 days and measured twice per week. Type of data set: organism-based. The note with it: in vivo, 504 h, dose 5-20 mg/kg/day, time 21 day. In short, it runs like this: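 Female BALB/cA nude mice, 4–5 weeks old, received s.c. passaged SKOV-3 tumor fragments (1.5 mm³) in the right flank. At about 100 mm³ they were randomized to oral vehicle or compound once daily for 21 days. Body weight was measured individually twice per week.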

The target in data set [6] is Phosphatidylinositol 4,5-bisphosphate 3-kinase catalytic subunit delta isoform (Homo sapiens) (UniProt O00329). Description: Inhibition of PI3Kdelta (unknown origin) transfected in human Rh30 cells assessed as reduction in AKT phosphorylation at Ser473 residue at 10XIC50 by western blot analysis. In kind it is cell-based. A digest of the protocol:
as §2
(In general: Immunoblotting shows a protein as a band on a membrane.)

In data set [7] the target is Phosphatidylinositol 4,5-bisphosphate 3-kinase catalytic subunit beta isoform (Homo sapiens) (UniProt P42338). Description: Inhibition of PI3Kbeta (unknown origin) transfected in human Rh30 cells assessed as reduction in AKT phosphorylation at Thr308 residue at 10XIC50 by western blot analysis. Type of data set: cell-based. In short, it runs like this: as §2
Another data set is filed under the species Homo sapiens. Description: Selectivity index, ratio of IC50 for human PI3K p110delta/p85alpha to IC50 for human PI3Kalpha by HTRF assay. In short, it runs like this:
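The PI3K isoforms were assayed with an HTRF kit. Each enzyme was incubated in assay buffer containing 10 μM PIP2, and the reaction was started with ATP and run 30 min at room temperature. Stop solution and detection mix were then added and light emission was read. IC50 values were averages of at least 3 separate determinations, and each index is the ratio of IC50 values.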
A general note: In TR-FRET formats the signal depends on donor and acceptor labels being close together.

Active and inactive are the calls of the source. The calls are words filed in the database; no cut-off is given here.

Phosphatidylinositol 4,5-bisphosphate 3-kinase catalytic subunit beta isoform (Homo sapiens), sequence (P42338 whole entry, looked up, canonical isoform): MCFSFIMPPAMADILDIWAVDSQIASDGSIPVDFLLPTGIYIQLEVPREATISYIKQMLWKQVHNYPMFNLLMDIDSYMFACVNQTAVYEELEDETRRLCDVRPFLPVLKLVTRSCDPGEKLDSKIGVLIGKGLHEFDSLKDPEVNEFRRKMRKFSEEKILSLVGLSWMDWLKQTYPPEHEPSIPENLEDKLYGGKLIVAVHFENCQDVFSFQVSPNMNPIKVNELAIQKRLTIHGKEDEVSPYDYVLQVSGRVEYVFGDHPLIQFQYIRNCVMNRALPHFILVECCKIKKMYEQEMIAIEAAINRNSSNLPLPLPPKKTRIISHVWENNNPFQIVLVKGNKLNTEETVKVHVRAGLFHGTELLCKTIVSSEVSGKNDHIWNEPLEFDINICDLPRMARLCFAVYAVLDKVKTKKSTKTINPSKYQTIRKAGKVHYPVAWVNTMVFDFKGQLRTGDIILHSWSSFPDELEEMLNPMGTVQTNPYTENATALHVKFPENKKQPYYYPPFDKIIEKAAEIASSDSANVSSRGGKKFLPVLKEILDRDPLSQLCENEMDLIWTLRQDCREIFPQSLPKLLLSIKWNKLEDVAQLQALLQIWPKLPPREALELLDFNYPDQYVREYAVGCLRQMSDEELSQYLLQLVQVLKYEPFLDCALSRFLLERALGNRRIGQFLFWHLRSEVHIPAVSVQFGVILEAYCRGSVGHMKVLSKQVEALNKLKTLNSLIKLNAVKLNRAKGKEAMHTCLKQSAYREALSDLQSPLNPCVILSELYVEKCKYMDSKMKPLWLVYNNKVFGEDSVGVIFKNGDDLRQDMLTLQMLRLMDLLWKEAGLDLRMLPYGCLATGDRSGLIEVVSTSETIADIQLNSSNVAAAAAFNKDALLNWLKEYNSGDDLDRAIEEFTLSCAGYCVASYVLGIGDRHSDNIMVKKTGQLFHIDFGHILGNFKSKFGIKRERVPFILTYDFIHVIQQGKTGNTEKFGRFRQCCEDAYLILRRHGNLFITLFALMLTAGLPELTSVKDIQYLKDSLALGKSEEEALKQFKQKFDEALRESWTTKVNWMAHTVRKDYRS
Phosphatidylinositol 4,5-bisphosphate 3-kinase catalytic subunit delta isoform (Homo sapiens), sequence (O00329 whole entry, canonical isoform): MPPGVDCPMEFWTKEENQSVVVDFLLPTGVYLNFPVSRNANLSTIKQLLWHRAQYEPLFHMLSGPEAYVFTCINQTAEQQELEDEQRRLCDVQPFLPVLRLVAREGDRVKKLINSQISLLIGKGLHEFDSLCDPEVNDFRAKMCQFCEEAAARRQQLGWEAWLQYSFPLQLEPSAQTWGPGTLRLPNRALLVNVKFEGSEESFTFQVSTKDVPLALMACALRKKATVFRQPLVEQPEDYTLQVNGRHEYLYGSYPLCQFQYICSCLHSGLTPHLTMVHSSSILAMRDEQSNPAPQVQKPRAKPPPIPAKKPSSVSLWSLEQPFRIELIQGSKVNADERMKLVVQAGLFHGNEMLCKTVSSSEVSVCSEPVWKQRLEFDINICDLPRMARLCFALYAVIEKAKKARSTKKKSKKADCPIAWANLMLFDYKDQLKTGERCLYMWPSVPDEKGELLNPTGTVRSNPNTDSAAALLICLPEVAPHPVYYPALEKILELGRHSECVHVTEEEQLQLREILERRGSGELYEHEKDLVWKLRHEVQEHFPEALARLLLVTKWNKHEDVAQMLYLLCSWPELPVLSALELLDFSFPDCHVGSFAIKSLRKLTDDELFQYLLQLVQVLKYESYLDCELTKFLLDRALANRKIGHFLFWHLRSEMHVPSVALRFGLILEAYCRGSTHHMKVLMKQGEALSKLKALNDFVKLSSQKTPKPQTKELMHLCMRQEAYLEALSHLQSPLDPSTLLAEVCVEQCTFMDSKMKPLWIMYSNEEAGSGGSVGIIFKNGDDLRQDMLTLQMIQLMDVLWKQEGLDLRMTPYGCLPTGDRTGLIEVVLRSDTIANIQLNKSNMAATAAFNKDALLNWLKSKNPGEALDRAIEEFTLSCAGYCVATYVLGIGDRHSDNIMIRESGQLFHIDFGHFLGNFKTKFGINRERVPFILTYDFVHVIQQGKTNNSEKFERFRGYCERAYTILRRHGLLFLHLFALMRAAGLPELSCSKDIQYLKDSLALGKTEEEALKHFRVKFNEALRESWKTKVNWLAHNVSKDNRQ
Phosphatidylinositol 4,5-bisphosphate 3-kinase catalytic subunit gamma isoform (Homo sapiens), sequence (P48736 whole entry, looked up, canonical isoform): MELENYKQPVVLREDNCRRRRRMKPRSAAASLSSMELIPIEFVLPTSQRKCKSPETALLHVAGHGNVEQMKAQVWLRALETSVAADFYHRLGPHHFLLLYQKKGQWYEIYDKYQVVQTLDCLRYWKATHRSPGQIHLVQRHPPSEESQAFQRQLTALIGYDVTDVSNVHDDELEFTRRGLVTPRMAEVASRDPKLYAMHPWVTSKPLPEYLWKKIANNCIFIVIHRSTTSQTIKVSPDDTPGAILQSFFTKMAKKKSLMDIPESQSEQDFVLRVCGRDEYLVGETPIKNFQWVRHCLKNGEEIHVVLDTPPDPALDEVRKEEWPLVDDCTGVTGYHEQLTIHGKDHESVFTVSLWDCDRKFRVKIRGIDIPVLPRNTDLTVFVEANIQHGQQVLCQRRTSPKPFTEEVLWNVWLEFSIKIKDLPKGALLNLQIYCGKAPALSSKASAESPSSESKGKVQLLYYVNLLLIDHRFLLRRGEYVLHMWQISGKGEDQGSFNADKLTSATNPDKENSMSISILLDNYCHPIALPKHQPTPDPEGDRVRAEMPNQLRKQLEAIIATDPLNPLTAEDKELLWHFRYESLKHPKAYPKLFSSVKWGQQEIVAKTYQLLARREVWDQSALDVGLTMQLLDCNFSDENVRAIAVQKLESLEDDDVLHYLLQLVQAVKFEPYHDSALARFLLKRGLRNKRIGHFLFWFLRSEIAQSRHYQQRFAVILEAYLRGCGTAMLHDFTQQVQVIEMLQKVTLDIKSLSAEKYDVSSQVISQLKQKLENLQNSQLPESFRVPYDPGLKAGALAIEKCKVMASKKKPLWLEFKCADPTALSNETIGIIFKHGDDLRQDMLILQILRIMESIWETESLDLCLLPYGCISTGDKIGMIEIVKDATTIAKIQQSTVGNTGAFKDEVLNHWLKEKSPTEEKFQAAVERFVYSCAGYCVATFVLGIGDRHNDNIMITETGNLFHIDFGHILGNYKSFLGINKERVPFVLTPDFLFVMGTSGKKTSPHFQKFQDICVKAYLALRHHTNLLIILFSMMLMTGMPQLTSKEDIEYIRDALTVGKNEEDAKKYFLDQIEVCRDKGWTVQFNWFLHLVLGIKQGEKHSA
RAF proto-oncogene serine/threonine-protein kinase (Homo sapiens), P04049 [Y340D,Y341D], sequence (P04049 whole entry Y340D/Y341D, canonical isoform): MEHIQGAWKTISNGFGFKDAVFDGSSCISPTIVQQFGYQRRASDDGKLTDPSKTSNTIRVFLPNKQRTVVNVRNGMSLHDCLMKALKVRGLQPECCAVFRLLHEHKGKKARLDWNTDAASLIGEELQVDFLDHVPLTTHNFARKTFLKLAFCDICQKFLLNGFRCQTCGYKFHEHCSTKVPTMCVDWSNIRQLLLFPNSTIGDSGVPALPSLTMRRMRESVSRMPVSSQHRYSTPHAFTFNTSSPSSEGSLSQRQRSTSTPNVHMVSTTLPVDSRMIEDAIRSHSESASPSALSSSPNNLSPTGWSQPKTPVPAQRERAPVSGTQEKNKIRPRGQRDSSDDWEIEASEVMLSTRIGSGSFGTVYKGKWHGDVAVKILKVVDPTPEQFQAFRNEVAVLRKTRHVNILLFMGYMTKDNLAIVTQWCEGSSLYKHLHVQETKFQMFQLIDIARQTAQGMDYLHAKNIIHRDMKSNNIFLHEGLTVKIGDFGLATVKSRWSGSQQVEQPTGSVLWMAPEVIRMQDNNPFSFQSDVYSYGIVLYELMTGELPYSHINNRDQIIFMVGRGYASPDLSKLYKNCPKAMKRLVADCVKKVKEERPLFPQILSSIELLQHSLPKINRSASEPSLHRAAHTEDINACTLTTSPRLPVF

`COC(=O)Nc1cc(C(F)(F)F)c(-c2nc(N3CCOCC3)c3cc(CN4CCN(S(C)(=O)=O)CC4)cn3n2)cn1` [RISOVALISIB]: in [1], the half-life is 1.46 h. In addition, the IC50 is 1.03 µM with SJRH30, below 1 µM with T47D, below 1 µM with LoVo and below 1 µM with SK-OV-3. Moreover, the inhibition entry in the data set on Mus musculus is “inactive”. The inhibition in data set [2] is above 50%. The inhibition entry in [3], in data set [6] and in data set [7] was “Active” each time. In addition, the CLint scaled in [4] worked out at 0.183 L/h/kg. The Activity result in data set [5] is recorded as “Non-Toxic”. Besides, the Ratio IC50 in the data set listed under Homo sapiens was 13.

A word on the half-life: it is how long it takes for the measured level to halve. As a reminder, the IC50 is the concentration that gives 50% inhibition. As usually defined, the inhibition is the change of the read-out against control, counted positive when it falls.
